Data from ChEMBL document CHEMBL4725483, “Simultaneous Inhibition of SIRT2 Deacetylase and Defatty-Acylase Activities via a PROTAC Strategy” (ACS Med Chem Lett, 2020).
Calls of active or inactive are those of the source. The calls are words filed in the database; no cut-off is given here.

Assays:
[1] = molecular target: T1, NAD-dependent protein deacetylase sirtuin-2 (Homo sapiens, UniProt Q8IXJ6); assay: Inhibition of human SIRT2 deacetylation activity using H3K9Ac as substrate in presence of NAD+ by HPLC analysis
T1 sequence (Q8IXJ6 whole entry): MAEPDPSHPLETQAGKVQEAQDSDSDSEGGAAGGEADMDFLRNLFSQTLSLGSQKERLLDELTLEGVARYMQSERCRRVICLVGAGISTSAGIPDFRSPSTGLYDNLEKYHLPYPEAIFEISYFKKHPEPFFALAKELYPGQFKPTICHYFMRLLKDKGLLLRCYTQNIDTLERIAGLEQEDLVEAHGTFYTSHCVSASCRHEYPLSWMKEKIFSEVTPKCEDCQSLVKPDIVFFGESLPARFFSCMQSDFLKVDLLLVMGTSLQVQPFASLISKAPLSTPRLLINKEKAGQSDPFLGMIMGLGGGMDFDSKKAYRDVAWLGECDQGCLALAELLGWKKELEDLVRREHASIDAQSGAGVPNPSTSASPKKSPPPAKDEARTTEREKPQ

[2] = molecular target: NAD-dependent protein deacylase sirtuin-6 (Homo sapiens, UniProt Q8N6T7); assay: Inhibition of human SIRT6 deacetylation activity using H3K9Ac as substrate preincubated for 15 mins in presence of NAD+ followed by substrate addition by HPLC analysis
Sequence of NAD-dependent protein deacylase sirtuin-6 (Q8N6T7 whole entry): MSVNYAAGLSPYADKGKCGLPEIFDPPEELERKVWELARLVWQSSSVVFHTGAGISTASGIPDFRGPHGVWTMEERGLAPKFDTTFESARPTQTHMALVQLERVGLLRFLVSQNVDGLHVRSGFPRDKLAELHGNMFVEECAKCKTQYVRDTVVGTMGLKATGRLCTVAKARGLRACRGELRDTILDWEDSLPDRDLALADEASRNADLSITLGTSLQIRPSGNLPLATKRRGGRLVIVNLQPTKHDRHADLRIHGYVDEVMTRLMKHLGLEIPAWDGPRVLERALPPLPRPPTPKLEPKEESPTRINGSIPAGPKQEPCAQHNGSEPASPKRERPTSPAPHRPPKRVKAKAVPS
In short: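 In vitro sirtuin reaction mixture with compound at a range of concentrations. Compound was preincubated with NAD+ and the enzyme before the substrate peptide was added. IC50 taken from the concentration series.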

[3] = molecular target: Protein cereblon/NAD-dependent protein deacetylase sirtuin-3, mitochondrial (Homo sapiens) (UniProt Q9NTG7+Q96SW2); assay: Protac activity at CRBN/SIRT3 in human MCF7 cells assessed as SIRT3 degradation at 5 to 10 uM after 48 hrs by immunoblot analysis; assay type: cell-based; settings: dose microM 5-10, time 48.0 hrs
Sequence of Protein cereblon/NAD-dependent protein deacetylase sirtuin-3, mitochondrial (Homo sapiens) (Q96SW2 whole entry, looked up): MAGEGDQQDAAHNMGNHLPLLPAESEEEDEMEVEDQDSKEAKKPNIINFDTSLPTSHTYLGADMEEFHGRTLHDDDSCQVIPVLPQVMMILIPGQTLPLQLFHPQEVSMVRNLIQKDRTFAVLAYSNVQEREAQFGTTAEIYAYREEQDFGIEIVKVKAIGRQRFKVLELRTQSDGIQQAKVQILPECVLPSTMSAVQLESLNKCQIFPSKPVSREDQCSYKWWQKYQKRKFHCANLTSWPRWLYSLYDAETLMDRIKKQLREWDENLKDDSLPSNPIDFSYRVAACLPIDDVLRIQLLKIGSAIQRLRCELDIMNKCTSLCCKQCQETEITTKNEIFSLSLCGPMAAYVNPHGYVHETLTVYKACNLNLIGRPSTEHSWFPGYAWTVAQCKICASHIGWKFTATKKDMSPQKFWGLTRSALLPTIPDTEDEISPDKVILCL
Sequence of Protein cereblon/NAD-dependent protein deacetylase sirtuin-3, mitochondrial (Homo sapiens) (Q9NTG7 whole entry, looked up): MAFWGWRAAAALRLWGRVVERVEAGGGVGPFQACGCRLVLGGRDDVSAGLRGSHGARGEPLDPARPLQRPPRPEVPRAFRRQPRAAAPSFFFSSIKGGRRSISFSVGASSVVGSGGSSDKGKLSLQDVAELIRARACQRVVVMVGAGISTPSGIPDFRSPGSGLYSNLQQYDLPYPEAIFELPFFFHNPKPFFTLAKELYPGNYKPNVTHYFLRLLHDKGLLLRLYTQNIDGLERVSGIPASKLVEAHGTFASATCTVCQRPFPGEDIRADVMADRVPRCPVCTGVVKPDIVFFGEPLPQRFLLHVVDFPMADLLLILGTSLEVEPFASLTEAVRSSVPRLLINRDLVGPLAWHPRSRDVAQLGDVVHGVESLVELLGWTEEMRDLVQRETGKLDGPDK
In short: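 MCF7 or BT-549 cells exposed to inhibitor at the indicated concentrations for 48 h; SIRT1, SIRT2 and SIRT3 levels read by immunoblot.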

[4] = molecular target: T2, Protein cereblon/NAD-dependent protein deacetylase sirtuin-2 (Homo sapiens) (UniProt Q8IXJ6+Q96SW2); assay: Protac activity at CRBN/SIRT2 in human MDA-MB-468 cells assessed as SIRT2 degradation after 48 hrs by immunoblot analysis; assay type: cell-based
T2 sequence (Q96SW2 whole entry, looked up, one chain of several): as the sequence (Q96SW2 whole entry, looked up) above
In short: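 In MDA-MB-231 and MDA-MB-468 cells, SIRT2 was assessed by immunoblot after compound treatment.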

[5] = molecular target: T2, Protein cereblon/NAD-dependent protein deacetylase sirtuin-2 (Homo sapiens); assay: Protac activity at CRBN/SIRT2 in human MCF7 cells assessed as SIRT2 degradation at 5 uM preincubated with proteasome inhibitior MG132 for 2 hrs followed by compound addition measured after 16 hrs by immunoblot analysis; assay type: cell-based
In short: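 Proteasome dependence: MCF7 cells pretreated 2 h with 5 μM MG132, then cotreated with 5 μM compound plus 5 μM MG132 for 16 h more; SIRT2 detected by immunoblot.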

[6] = molecular target: T2, Protein cereblon/NAD-dependent protein deacetylase sirtuin-2 (Homo sapiens); assay: Protac activity at CRBN/SIRT2 in human MCF7 cells assessed as inhibition of SIRT2 deacetylation by measuring increase in acetylated-alpha tubulin level at 10 uM measured after 12 hrs by DAPI staining based immunofluorescence microscopic analysis; assay type: cell-based
In short: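 MCF7 cells treated for 12 h with 5 or 10 μM, DMSO as control. Acetyl-α-tubulin (K40) was imaged by immunofluorescence, and fluorescence intensity was quantified and normalized to vehicle.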

[7] = molecular target: Protein cereblon/NAD-dependent protein deacylase sirtuin-5, mitochondrial (Homo sapiens) (UniProt Q9NXA8+Q96SW2); assay: Protac activity at CRBN/SIRT5 in human HEK293T cells assessed as abundance ratio at 5 uM incubated for 16 hrs by TMT global proteomics assay relative to DMSO; assay type: cell-based; settings: HEK-293T
Sequence of Protein cereblon/NAD-dependent protein deacylase sirtuin-5, mitochondrial (Homo sapiens) (Q96SW2 whole entry, looked up): as above
Sequence of Protein cereblon/NAD-dependent protein deacylase sirtuin-5, mitochondrial (Homo sapiens) (Q9NXA8 whole entry, looked up): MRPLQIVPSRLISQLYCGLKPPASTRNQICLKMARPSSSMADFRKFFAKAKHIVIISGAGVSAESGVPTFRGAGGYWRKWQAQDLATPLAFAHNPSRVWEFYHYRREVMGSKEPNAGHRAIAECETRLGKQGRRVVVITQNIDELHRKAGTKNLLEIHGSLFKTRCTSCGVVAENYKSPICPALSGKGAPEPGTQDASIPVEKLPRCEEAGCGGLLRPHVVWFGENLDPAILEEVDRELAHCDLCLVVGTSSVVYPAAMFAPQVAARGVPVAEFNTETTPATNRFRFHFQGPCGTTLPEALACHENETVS
In short: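 HEK 293T cells were treated for 16 h. Global proteome was quantified by Tandem Mass Tag labelling. The abundance ratio of each sirtuin was taken against DMSO-treated cells.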

CCCCCCCCCCCCCC(=S)NCCCC[C@H](NC(=O)CCOCCOCCOCCOCCNc1cccc2c1C(=O)N(C1CCC(=O)NC1=O)C2=O)C(=O)Nc1ccccc1 (some centres not stated)
IC50 [1]: 93 nM
IC50 [2]: > 83000 nM
Activity [3]: inactive
Activity [4]: Active
Activity [5]: inactive
Activity [6]: Active
Activity [7]: inactive
